Most compounds without a hit are left out; they make up all but 2.9% or so of the library.
TRPC4 potent: positive allosteric modulators of TRPC4, primary screen, cell-based, mouse TRPC4beta, HEK293 mu-opioid, Fluo-4 calcium | AID 2227, 2009 | B-score at 10 µM | 310,000 tested, 0.42% active | DAMGO EC20, Fluo-4 Ca2+ flux; active compounds read high;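 active = B-score of calcium response area above 5 SD of library B-scores, with initial fluorescence ratio within 5 SD of library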;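 note: B-score of integrated fluorescence ratio over time as area under calcium response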
TRPC6 act: mouse TRPC6 channel activators, primary screen, cell-based, HEK293, membrane potential dye. AID 2550, 2010. Short transient receptor potential channel 6 (Mus musculus), Q61143. 310,000 tested, 0.13% active. HEK293-TRPC6 membrane potential dye fluorescence; active compounds read high. B-score at 10 µM;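 active = B-score of the integrated fluorescence ratio above library mean plus 3 SD, and starting fluorescence ratio within library mean plus 5 SD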;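 note: higher score means more depolarization so channel activation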
TRPC4 inh: inhibitors of mouse TRPC4 channel, primary screen, Fluo4 calcium, HEK293 TRPC4beta/mu-opioid cells. Short transient receptor potential channel 4 (Mus musculus), Q9QUQ5. 300,000 tested, 0.39% active. B-score at 10 µM. AID 2247, 2010. DAMGO-evoked Fluo4 calcium flux; active compounds read low;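 active = B-score over 3 SD under the library average, no early fluorescence shift, positive overall ratio signal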
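Test system – stable TRPC4beta/mu-opioid receptor HEK293 cells · Probe or stimulus – DAMGO, a submaximal dose followed by a maximal one · Dosing – one concentration per compound · Signal – Fluo4 calcium fluorescence by kinetic imaging, 5 s 1 Hz baseline · Evaluation – per-well B score of integrated baseline-normalized Fluo4 ratio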
TRPC6 inhibitor: mouse TRPC6 channel inhibitors, primary screen, cell-based, HEK293, membrane potential dye; Short transient receptor potential channel 6 (Mus musculus), Q61143; ACh-evoked depolarization; active compounds read low; B-score at 10 µM; 310,000 tested, 1.1% active; AID 2553, 2010;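 active = B-score under library mean minus 3 SD, initial fluorescence not abnormally high, positive integrated signal ratio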;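 note: B-score derived from integrated fluorescence ratio over the kinetic read; more negative B-score means stronger inhibition of depolarization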
Kir21 block: inhibitors of mouse Kir2.1 inward-rectifier potassium channel; HEK293-Kir2.1, FluxOR thallium flux fluorescence; active compounds read low; 310,000 tested, 0.85% active; B-score at 10 µM; Inward rectifier potassium channel 2 (Mus musculus), P35561; AID 1672, 2009;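 active = fluorescence ratio B-score at or below minus 3 SD of library scores, with starting-brightness B-score within 2 SD, cut at about -4.2 in these data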;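 note: channel flux triggered by added potassium and thallium sulfate stimulus; B-score of peak minus minimum fluorescence over baseline after thallium stimulus; more negative B-score means stronger Kir2.1 block with less thallium influx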
Target sequence (P35561 whole entry, looked up): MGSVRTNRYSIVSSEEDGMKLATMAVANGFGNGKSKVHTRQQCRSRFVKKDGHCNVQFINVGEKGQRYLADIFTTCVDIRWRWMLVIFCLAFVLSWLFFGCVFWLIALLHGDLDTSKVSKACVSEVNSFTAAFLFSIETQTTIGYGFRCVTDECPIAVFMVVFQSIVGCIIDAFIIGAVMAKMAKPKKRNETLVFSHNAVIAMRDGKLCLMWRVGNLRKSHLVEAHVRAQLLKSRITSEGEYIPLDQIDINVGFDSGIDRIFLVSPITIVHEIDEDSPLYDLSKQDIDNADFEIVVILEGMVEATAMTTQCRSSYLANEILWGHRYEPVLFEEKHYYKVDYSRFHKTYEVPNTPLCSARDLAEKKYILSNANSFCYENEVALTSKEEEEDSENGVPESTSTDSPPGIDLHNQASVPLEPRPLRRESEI
TRPC4 act: activators of mouse TRPC4 channel, primary screen, Fluo4 calcium, HEK293 TRPC4beta/mu-opioid cells; AID 2237, 2010; 310,000 tested, 0.49% active; Fluo4 calcium fluorescence; active compounds read high; B-score at 10 µM; Short transient receptor potential channel 4 (Mus musculus), Q9QUQ5;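 active = B-score above 5 SD of library B-scores, and initial fluorescence ratio not above library mean plus 5 SD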;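 note: positive B-score marks a calcium rise read as TRPC4 activation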
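Material: HEK293 stable line with TRPC4beta plus mu-opioid receptor; technique: Fluo4 calcium-sensitive dye fluorescence, kinetic, 1 Hz baseline; timing: Fluo4 dye loading 45 min at room temperature, 110 s recording; controls: assay buffer as low control, maximal DAMGO as high control; read-out: integrated baseline-normalised fluorescence ratio, converted to per-well B score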
TRPC4 spec 2: mouse TRPC4 off-target activity of TRPC6 inhibitors, second screen. AID 2776. HEK293 TRPC4/MOR, membrane potential dye fluorescence; channel activated by saturating DAMGO dose. shares compounds with TRPC6 inhibitor. inhibition, % at 10 µM. 920 tested, 42% active;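 active = compounds whose fluorescence signal differed from control wells by over 3 SD, either direction, in both duplicate plates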
TRPC4 spec: mouse TRPC4 modulation by TRPC6 hits, confirmation, selectivity assay for TRPC6 inhibitor project, cell-based, HEK293 TRPC4/mu-opioid, membrane potential dye. shares compounds with TRPC6 inhibitor. 920 tested, 61% active. membrane potential fluorescence. activity change, negative = inhibition, % at 10 µM;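 active = rise or fall in signal beyond 3 SD of buffer-only wells in both replicate plates, either sign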;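 note: integrated kinetic ratio of fluorescence range over baseline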
HEK293 MPD ctr 2-1: nonspecific membrane potential effects, parental HEK293, confirmation, counter-screen for TRPC6 inhibitor project, cell-based, second counter screen. shares compounds with TRPC6 inhibitor. parental HEK293 membrane potential dye fluorescence; maximal acetylcholine challenge after compound addition. signal change vs control, % at 10 µM. 920 tested, 31% active. AID 2779, 2010;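 active = membrane potential signal moving either way by over 3 SD of the maximum-effect control, in both duplicate plates, meaning non-specific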
HEK293 MPD ctr-1: membrane potential modulation in parental HEK293, confirmation, counter-screen for TRPC6 inhibitor project, cell-based; shares compounds with TRPC6 inhibitor; parental HEK293 membrane potential dye fluorescence; membrane potential signal change, % at 10 µM; 920 tested, 60% active; AID 2780, 2010;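 active = membrane potential signal shifting up or down by more than 3 SD of buffer-only wells, on both duplicate plates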
HEK293 MPD ctr-2: parental HEK293 membrane potential modulation, confirmation, counter-screen for TRPC6 modulator project, cell-based; membrane potential dye fluorescence; membrane potential signal change, % at 10 µM; AID 488924, 2010; shares compounds with TRPC6 inhibitor; 2,400 tested, 51% active;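 active = membrane potential signal moves up or down beyond 5 SD from buffer-only wells, on both duplicate plates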
HEK293 MPD ctr 2-2: parental HEK293 nonspecific activity of TRPC6 modulators, second screen | AID 488926 | membrane potential dye fluorescence; after compound, maximal acetylcholine stimulation | shares compounds with TRPC6 inhibitor | inhibition, % at 10 µM | 2,400 tested, 14% active;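 active = membrane potential signal drops by more than 5 SD from the mean control signal, in both duplicate plates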;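 note: plate controls were acetylcholine ECmax control wells for no effect and buffer only wells for full effect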
TRPC4 ctr mod: TRPC4 modulation by TRPC6 hit compounds, confirmation, selectivity assay for TRPC6 modulator project, cell-based, HEK293 TRPC4/mu-opioid, membrane potential dye, mouse. 2,400 tested, 69% active. shares compounds with TRPC6 inhibitor. percent change from control (negative = decrease, positive = increase), % at 10 µM. membrane potential fluorescence;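 active = membrane potential signal moved up or down beyond 5 SD of buffer control wells, in both duplicate plates, actives on both sides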;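 note: plate controls were assay buffer wells for no effect and DAMGO maximal-effect wells for full effect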
TRPC4/MOR inh 2: mouse TRPC4 off-target activity of TRPC6 modulators, second screen | shares compounds with TRPC6 inhibitor | inhibition, % at 10 µM | AID 488928 | 2,400 tested, 55% active | HEK293 TRPC4/mu-opioid, membrane potential dye fluorescence; stimulated with maximal-effect DAMGO;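 active = drop in membrane potential signal beyond 5 SD of the control wells in both duplicate plates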;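 note: TRPC4 counter screen for TRPC6 hits run under conditions tuned for TRPC6 not TRPC4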
TRPC6 inh conf: mouse TRPC6 channel inhibitors, confirmation, HEK293 cells, membrane potential dye, duplicate; shares compounds with TRPC6 inhibitor; ACh-evoked depolarization; inhibition, % at 10 µM; 3,300 tested, 43% active;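 active = fluorescence ratio falls more than 5 SD below the full-stimulation control mean, in both duplicate runs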;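 note: integrated fluorescence ratio of peak minus minimum over baseline after agonist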
TRPC6 act conf: mouse TRPC6 channel activators, confirmation, HEK293 cells, membrane potential dye, duplicate; activation, % at 10 µM; HEK293-TRPC6 membrane potential dye fluorescence, FDSS; 2,800 tested, 11% active; shares compounds with TRPC6 inhibitor;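 active = ratio signal rise beyond 5 SD above unstimulated control wells' mean, seen in both duplicate runs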;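 note: plate controls were buffer EC0 wells for no effect and acetylcholine ECmax response for full effect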
Starred values were filed as active, the others as inactive; i = inactive; nt = no result given.

SMILES | TRPC4 potent | TRPC6 act | TRPC4 inh | TRPC6 inhibitor | Kir21 block | TRPC4 act | HEK293 MPD ctr-2 | HEK293 MPD ctr 2-2 | TRPC4 ctr mod | TRPC4/MOR inh 2 | TRPC6 inh conf | TRPC6 act conf | others
NC(=O)CSc1nnc(-c2cccc(S(=O)(=O)N3CCOCC3)c2)n1C1CCCCCC1 | i | i | i | i | -0.77 | i | nt | nt | nt | nt | nt | nt
CN(CC(=O)Nc1ccccc1C(F)(F)F)C(=O)COc1cccnc1[N+](=O)[O-] | i | i | i | i | -0.58 | i | nt | nt | nt | nt | nt | nt
CC(C)NCc1cc(Br)ccc1OCc1ccccc1 | i | 12* | i | -7.2* | -1.7 | i | 403%* | i | 96%* | 83%* | 81%* | 116%*
O=C(CSc1cccc2cccnc12)Nc1cc(C(=O)O)cc(C(=O)O)c1 | i | i | i | i | -0.64 | i | nt | nt | nt | nt | nt | nt
COC(=O)c1c(-c2cccnc2)csc1NC(=O)c1ccc2c(c1)OCO2 | i | i | i | i | -0.34 | i | nt | nt | nt | nt | nt | nt
CC(=O)N1CCOc2ccc(S(=O)(=O)NC(C)c3ccccc3)cc21 (stereo not drawn) | i | i | i | i | -1.3 | i | nt | nt | nt | nt | nt | nt
CC(c1ccccc1)C1CC(=O)N(c2cc(Cl)ccn2)C1=O (stereo not drawn) | i | i | i | i | 0.06 | i | nt | nt | nt | nt | nt | nt
CCc1nc2ccc(F)cc2c(C(=O)NC2CCCCC2C)c1C (stereo not drawn) | i | 14* | i | i | 0.03 | i | 428%* | i | 86%* | 44%* | nt | 171%*
COc1cc(CNCCc2ccccc2F)ccc1OCc1ccc(Cl)nc1 | i | i | i | -7.7* | -5.1 | i | nt | nt | nt | nt | 60%* | i | TRPC4 spec 2=48%*;TRPC4 spec=i;HEK293 MPD ctr 2-1=226%*;HEK293 MPD ctr-1=3.9%*
O=C1CCCN1CC(O)CS(=O)(=O)Cc1ccc(Cl)cc1 (stereo not drawn) | i | i | i | i | -0.69 | i | nt | nt | nt | nt | nt | nt
CCN(CC)CCNc1nc(-n2nc(C)cc2C)nc2sc3c(c12)CC(C)(C)OC3 | i | i | i | -6.3* | -3.5 | i | i | i | i | 40%* | i | i
CCC(=O)Nc1ccc(N2CCCCC2)cc1 | i | i | i | i | -1 | i | nt | nt | nt | nt | nt | nt
O=Cc1coc2ccc3ccccc3c2c1=O | i | i | i | i | -1.6 | i | nt | nt | nt | nt | nt | nt
COc1ccc(C2=NCCc3cc(OC)c(OC)cc32)cc1OC | i | i | i | -7.4* | -0.67 | i | -410%* | i | -70%* | 62%* | 63%* | i
N=c1c(C(=O)NCC2CCCO2)cc2c(=O)n3ccccc3nc2n1C1CCCC1 (stereo not drawn) | i | i | i | -5.9* | -0.32 | i | i | i | i | i | i | i
Cc1cc(C(=O)N2CCc3ccccc3C2)on1 | i | i | i | i | 2.6 | i | nt | nt | nt | nt | nt | nt
CCOC(=O)c1c(NC(=O)C2C3C=CC(CC3)C2C(=O)O)sc(C)c1CC (stereo not drawn) | i | 12* | i | i | -1.7 | i | 110%* | i | 21%* | i | i | 60%*
Cc1cc(C)c2c(N)c(C(=O)Nc3ccc([N+](=O)[O-])cc3)sc2n1 | i | i | i | i | 1.3 | i | nt | nt | nt | nt | nt | nt
Cc1cc(C)cc(N2C(=O)CSC2c2ccccn2)c1 (stereo not drawn) | i | i | i | i | -0.5 | i | nt | nt | nt | nt | nt | nt
COc1cc(N/C(N)=N/c2nc(C)cc(C)n2)c(OC)cc1Cl | i | i | i | -8.2* | -1.4 | i | nt | nt | nt | nt | 90%* | i | TRPC4 spec 2=i;TRPC4 spec=-11%*;HEK293 MPD ctr 2-1=i;HEK293 MPD ctr-1=-170%*
Cc1cc(C)c2nc3nc(C)c(C)cc3c(N)c2c1 | i | i | i | -5.8* | -1.4 | i | i | i | -25%* | 34%* | 59%* | i
S=C(Nc1ccc(Cl)cc1)N1CCN(C2CCCCC2)CC1 | i | i | i | i | 0.07 | i | nt | nt | nt | nt | nt | nt
COc1ccc(N2CCc3c(C)nc4c(OC)cc(OC)cc4c32)cc1 | i | i | i | -5.7* | -4.7* | i | -173%* | 76%* | -24%* | 56%* | 55%* | i
Cc1ccc(NC(=O)C2CC(O)CN2C(=O)OCc2ccccc2)c(C)c1 (stereo not drawn) | i | i | i | i | 1.1 | i | nt | nt | nt | nt | nt | nt

Assay outcomes as filed in PubChem.
